Results reported in article PMC3229844 (Chemmedchem, 2011).
Read-outs that look alike come from different tables or passages of the source. Square brackets hold non-standard residues; d marks the D form. Side chains are listed from the residue outwards. Peptide text beside a SMILES is read from it. * marks the point of attachment. DOTA = O=C(O)CN1CCN(CC(=O)O)CCN(CC(=O)*)CCN(CC(=O)O)CC1; 2Nal = N[C@@H](Cc1ccc2ccccc2c1)C(=O)O; dNMeOrn = CN[C@H](CCCN)C(=O)O; 4Amb = NCc1ccc(C(=O)O)cc1

Columns and labels:
CXCR4 [1] = molecular target: T1, CXCR4 (Homo sapiens, UniProt P61073); type: binding; settings: Table 1; mean±SD of three experiments except values greater than 100 nM
T1 sequence (P61073 whole entry): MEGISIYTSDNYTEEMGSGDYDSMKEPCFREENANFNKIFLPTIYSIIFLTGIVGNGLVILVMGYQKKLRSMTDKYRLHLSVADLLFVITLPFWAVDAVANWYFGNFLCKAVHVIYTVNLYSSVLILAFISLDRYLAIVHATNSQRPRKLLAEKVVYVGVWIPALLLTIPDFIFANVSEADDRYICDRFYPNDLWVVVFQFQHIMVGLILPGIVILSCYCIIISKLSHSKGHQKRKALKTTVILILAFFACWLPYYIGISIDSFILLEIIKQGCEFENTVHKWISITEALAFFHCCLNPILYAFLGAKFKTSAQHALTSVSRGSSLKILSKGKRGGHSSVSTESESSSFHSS

[2] = Biodistribution of [68Ga]2 c in OH1 tumor-bearing nude mice; type: in vivo; settings: nude, mouse, tumor / muscle, total radioactivity, Tumor/Muscle ratio, Blockade, 1 h p.i. (n=4), in the presence of 50 μg cyclo-(D-Tyr 1-Arg 2-Arg 3-Nal 4-Gly 5), OH1 mice
Outline: (§1)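 Tracer: 68Ga-labeled test compound, given alone or co-injected with 50 μg competitor, in nude mice bearing OH-1 human small-cell lung cancer xenografts. Animals were sampled at 60 and 120 min post-injection. Organ and tumour activity was expressed as %ID g−1, and tumour/muscle ratios were derived.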

[3] = tested on: OH-1 human small-cell lung cancer xenografts; assay: as above; type: in vivo
Outline: as §1

[4] = tested on: OH-1 human small-cell lung cancer xenografts; assay: PET imaging of CXCR4 expression in tumor-bearing nude mice; type: in vivo
CXCR4 [5] = molecular target: T1, CXCR4; settings: value taken from the literature; cited from earlier work
[6] = 1 h p.i. (n=4), in the presence of 50 μg cyclo-(D-Tyr 1-Arg 2-Arg 3-Nal 4-Gly 5), OH1 mice

CN1C(=O)[C@@H](Cc2ccc(O)cc2)NC(=O)CNC(=O)[C@H](Cc2ccc3ccccc3c2)NC(=O)[C@H](CCCNC(=N)N)NC(=O)[C@H]1CCCNC(=O)c1ccc(CNC(=O)CN2CCN(CC(=O)O)CCN(CC(=O)O)CCN(CC(=O)O)CC2)cc1 [2 b] (cyclo([dY][dNMeOrn]([4Amb-DOTA])R[2Nal]G))
IC50 (CXCR4 [1]): 44 ± 4 nM

CN1C(=O)[C@@H](Cc2ccc(O)cc2)NC(=O)CNC(=O)[C@H](Cc2ccc3ccccc3c2)NC(=O)[C@H](CCCNC(=N)N)NC(=O)[C@H]1CCCNC(=O)c1ccc(CNC(=O)CN2CCN(CC(=O)O)CCN(CC(=O)O)CCN(CC(=O)O)CC2)cc1 [[^68Ga]2 c, metal not drawn] (cyclo([dY][dNMeOrn]([4Amb-DOTA])R[2Nal]G))
tissue to tissue ratio at 1 h [2]: 3.45 ± 1.45 | Blockade, Adrenal glands [3, 6]: 0.87±0.32 %ID g^−1 | Blockade, Blood [3, 6]: 2.50±0.64 %ID g^−1 | Blockade, Heart [3, 6]: 1.38±0.52 %ID g^−1 | Blockade, Intestine [3, 6]: 1.00±0.32 %ID g^−1 | Blockade, Kidney [3, 6]: 7.19±1.83 %ID g^−1 | Blockade, Liver [3, 6]: 2.27±0.59 %ID g^−1 | Blockade, Lung [3, 6]: 3.25±1.06 %ID g^−1 | Blockade, Muscle [3, 6]: 0.58±0.21 %ID g^−1 | Blockade, Pancreas [3, 6]: 0.75±0.19 %ID g^−1 | Blockade, Spleen [3, 6]: 1.03±0.40 %ID g^−1 | Blockade, Stomach [3, 6]: 1.40±0.30 %ID g^−1 | Blockade, Tumor [3, 6]: 1.88±0.30 %ID g^−1 | Biodistribution, Adrenal glands ([3]; 1 h p.i. (n=8), OH1 mice): 0.83±0.55 %ID g^−1 | Biodistribution, Blood ([3]; 1 h p.i. (n=8), OH1 mice): 1.08±0.27 %ID g^−1 | Biodistribution, Heart ([3]; 1 h p.i. (n=8), OH1 mice): 0.60±0.16 %ID g^−1 | Biodistribution, Intestine ([3]; 1 h p.i. (n=8), OH1 mice): 0.45±0.11 %ID g^−1 | Biodistribution, Kidney ([3]; 1 h p.i. (n=8), OH1 mice): 3.06±0.63 %ID g^−1 | Biodistribution, Liver ([3]; 1 h p.i. (n=8), OH1 mice): 1.85±0.24 %ID g^−1 | Biodistribution, Lung ([3]; 1 h p.i. (n=8), OH1 mice): 1.41±0.26 %ID g^−1 | Biodistribution, Muscle ([3]; 1 h p.i. (n=8), OH1 mice): 0.38±0.09 %ID g^−1 | Biodistribution, Pancreas ([3]; 1 h p.i. (n=8), OH1 mice): 0.30±0.07 %ID g^−1 | Biodistribution, Spleen ([3]; 1 h p.i. (n=8), OH1 mice): 0.69±0.09 %ID g^−1 | Biodistribution, Stomach ([3]; 1 h p.i. (n=8), OH1 mice): 0.72±0.26 %ID g^−1 | Biodistribution, Tumor ([3]; 1 h p.i. (n=8), OH1 mice): 6.16±1.16 %ID g^−1 | tumor to organ ratios ([3]; 1 h post-injection): High tumor to organ ratios | Biodistribution, Adrenal glands ([3]; 2 h p.i. (n=3), OH1 mice): 0.50±0.15 %ID g^−1 | Biodistribution, Blood ([3]; 2 h p.i. (n=3), OH1 mice): 0.58±0.14 %ID g^−1 | Biodistribution, Heart ([3]; 2 h p.i. (n=3), OH1 mice): 0.29±0.10 %ID g^−1 | Biodistribution, Intestine ([3]; 2 h p.i. (n=3), OH1 mice): 0.36±0.04 %ID g^−1 | Biodistribution, Kidney ([3]; 2 h p.i. (n=3), OH1 mice): 2.07±0.46 %ID g^−1 | Biodistribution, Liver ([3]; 2 h p.i. (n=3), OH1 mice): 1.48±0.31 %ID g^−1 | Biodistribution, Lung ([3]; 2 h p.i. (n=3), OH1 mice): 2.85±2.69 %ID g^−1 | Biodistribution, Muscle ([3]; 2 h p.i. (n=3), OH1 mice): 0.28±0.17 %ID g^−1 | Biodistribution, Pancreas ([3]; 2 h p.i. (n=3), OH1 mice): 0.21±0.02 %ID g^−1 | Biodistribution, Spleen ([3]; 2 h p.i. (n=3), OH1 mice): 0.65±0.25 %ID g^−1 | Biodistribution, Stomach ([3]; 2 h p.i. (n=3), OH1 mice): 0.46±0.12 %ID g^−1 | Biodistribution, Tumor ([3]; 2 h p.i. (n=3), OH1 mice): 4.63±1.54 %ID g^−1 | tumor uptake on co-injection of competitor ([4]; co-injection of 50 μg AMD3100 per mouse (data not shown)): significantly reduced | tumor uptake on co-injection of competitor ([4]; co-injection of 50 μg cyclo-(-D-Tyr 1-Arg 2-Arg 3-Nal 4-Gly 5) per mouse): significantly reduced | accumulation in CXCR4-expressing tumors ([4]; nude mice bearing OH-1 human small-cell lung cancer xenografts): accumulated in high levels

cyclo-(-D-Tyr 1-Arg 2-Arg 3-Nal 4-Gly 5) [1 a]
IC50 (CXCR4 [5]): 4.3 ± 1.2 nM
